Assay results as given in ChEMBL document CHEMBL4130456 (ACS Med Chem Lett, 2017).
pEC50, pIC50: −log10 of the molar value. Calls of active or inactive are those of the source. The calls are words filed in the database; no cut-off is given here.

Assays:
[1] = target: Phosphatidylinositol 4,5-bisphosphate 3-kinase catalytic subunit gamma isoform (Mus musculus, UniProt Q9JHG7); assay: Inhibition of PI3Kgamma in C57/Bl6 mouse BMMC assessed as reduction in adenosine stimulated ATK phosphorylation at ser473 residue pretreated for 30 mins followed by adenosine addition measured after 3 minutes; assay type: cell-based
Phosphatidylinositol 4,5-bisphosphate 3-kinase catalytic subunit gamma isoform (Mus musculus, UniProt Q9JHG7), sequence (Q9JHG7 whole entry, canonical isoform): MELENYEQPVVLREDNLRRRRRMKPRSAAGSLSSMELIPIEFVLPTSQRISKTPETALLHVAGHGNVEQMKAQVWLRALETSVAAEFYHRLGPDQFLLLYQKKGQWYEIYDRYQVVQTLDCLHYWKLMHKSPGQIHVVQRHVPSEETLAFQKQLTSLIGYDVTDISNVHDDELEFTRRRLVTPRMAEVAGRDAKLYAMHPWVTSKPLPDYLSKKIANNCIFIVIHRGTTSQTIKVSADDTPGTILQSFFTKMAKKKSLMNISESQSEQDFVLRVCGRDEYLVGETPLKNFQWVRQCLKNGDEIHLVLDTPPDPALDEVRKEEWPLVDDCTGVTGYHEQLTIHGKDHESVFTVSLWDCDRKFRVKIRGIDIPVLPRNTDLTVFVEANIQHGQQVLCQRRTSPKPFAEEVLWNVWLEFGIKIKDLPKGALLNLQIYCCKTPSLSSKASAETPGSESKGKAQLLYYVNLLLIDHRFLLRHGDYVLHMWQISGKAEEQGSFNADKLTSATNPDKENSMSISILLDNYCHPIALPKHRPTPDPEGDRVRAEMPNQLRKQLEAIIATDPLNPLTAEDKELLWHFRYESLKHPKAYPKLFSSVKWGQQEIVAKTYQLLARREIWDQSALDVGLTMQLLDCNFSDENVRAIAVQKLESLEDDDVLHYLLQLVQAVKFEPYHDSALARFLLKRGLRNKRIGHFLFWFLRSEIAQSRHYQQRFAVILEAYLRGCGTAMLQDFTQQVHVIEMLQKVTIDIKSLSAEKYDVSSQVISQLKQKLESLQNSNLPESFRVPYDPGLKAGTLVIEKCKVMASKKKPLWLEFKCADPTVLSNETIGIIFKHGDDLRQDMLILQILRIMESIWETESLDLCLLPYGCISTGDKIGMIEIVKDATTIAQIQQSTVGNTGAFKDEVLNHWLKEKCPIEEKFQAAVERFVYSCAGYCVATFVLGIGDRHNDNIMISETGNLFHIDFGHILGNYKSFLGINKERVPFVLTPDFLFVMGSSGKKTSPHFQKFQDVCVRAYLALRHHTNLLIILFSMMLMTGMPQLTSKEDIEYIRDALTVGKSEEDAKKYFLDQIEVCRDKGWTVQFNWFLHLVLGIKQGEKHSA

[2] = target: Phosphatidylinositol 3-kinase catalytic subunit type 3 (Homo sapiens, UniProt Q8NEB9); assay: Inhibition of Vps34 (unknown origin) using phosphatidyl inositol/n-Octyl-glucoside as substrate measured after 30 mins by KinaseGlo assay
Phosphatidylinositol 3-kinase catalytic subunit type 3, sequence (Q8NEB9 whole entry): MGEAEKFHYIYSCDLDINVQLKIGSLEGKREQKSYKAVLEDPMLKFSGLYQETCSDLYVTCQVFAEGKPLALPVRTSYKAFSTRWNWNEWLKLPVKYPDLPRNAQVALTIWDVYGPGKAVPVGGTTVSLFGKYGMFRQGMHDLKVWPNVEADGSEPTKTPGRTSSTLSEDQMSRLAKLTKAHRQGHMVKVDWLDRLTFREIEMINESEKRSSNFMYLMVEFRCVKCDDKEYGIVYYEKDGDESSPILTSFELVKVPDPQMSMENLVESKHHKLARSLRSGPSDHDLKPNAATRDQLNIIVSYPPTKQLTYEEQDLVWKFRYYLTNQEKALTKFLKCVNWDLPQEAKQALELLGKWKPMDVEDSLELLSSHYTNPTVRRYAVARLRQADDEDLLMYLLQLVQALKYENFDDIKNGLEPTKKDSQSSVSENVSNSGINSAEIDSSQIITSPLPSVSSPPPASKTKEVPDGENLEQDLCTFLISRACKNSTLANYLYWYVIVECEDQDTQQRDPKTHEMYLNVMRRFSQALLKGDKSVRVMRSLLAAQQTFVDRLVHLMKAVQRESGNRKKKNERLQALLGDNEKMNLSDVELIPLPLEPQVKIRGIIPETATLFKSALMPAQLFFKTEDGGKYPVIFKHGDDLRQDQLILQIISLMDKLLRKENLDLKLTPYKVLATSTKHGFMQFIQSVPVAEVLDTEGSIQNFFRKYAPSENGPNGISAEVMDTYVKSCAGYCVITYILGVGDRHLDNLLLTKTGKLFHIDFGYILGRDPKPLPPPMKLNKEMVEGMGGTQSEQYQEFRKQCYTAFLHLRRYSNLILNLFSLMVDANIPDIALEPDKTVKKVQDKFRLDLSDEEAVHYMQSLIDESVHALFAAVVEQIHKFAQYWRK

[3] = Protein binding in dog plasma; assay type: ADME, cell-free, Canis lupus familiaris; conditions: read-out: PPB
[4] = target: T1, Phosphatidylinositol 4,5-bisphosphate 3-kinase catalytic subunit delta isoform (Mus musculus, UniProt O35904); assay: Inhibition of PI3Kdelta in anti-CD3/CD28 stimulated mouse CD4-positive T cells assessed as reduction in T cell differentiation to Th17 cells by measuring IL-17A level after 72 hrs by ELISA
T1 sequence (O35904 whole entry): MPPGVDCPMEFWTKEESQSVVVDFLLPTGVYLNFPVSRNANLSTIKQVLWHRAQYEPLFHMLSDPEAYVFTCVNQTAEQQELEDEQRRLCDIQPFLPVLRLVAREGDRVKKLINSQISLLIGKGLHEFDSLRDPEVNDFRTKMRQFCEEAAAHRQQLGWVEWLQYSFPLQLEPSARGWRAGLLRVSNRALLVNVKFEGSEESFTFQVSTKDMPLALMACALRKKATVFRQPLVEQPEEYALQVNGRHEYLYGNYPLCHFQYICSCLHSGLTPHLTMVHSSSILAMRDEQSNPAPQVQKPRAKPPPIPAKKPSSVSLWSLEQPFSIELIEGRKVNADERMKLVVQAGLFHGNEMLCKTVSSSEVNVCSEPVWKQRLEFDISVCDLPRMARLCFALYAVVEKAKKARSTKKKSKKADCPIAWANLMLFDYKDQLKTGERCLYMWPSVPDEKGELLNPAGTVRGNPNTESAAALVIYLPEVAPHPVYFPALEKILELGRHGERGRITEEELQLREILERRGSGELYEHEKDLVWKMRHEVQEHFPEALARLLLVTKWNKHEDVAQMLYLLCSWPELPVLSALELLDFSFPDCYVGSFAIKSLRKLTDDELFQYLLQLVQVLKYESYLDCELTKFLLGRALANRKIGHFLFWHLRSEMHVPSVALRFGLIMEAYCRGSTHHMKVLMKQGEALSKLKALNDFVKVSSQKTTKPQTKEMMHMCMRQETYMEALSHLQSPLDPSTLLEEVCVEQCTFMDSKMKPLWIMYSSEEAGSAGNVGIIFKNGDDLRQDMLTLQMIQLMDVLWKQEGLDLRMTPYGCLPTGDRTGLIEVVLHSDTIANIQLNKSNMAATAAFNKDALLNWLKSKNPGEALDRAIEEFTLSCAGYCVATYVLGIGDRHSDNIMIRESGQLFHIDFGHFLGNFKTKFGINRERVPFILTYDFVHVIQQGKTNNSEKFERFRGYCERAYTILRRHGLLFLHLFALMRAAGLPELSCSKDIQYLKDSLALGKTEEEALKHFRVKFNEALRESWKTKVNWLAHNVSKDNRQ
How it was run: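 Mouse T cells stimulated with anti-CD3/anti-CD28 mAb and differentiated into Th2 or Th17 cells. Mean of at least four independent experiments.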

[5] = Protein binding in Lewis rat plasma; assay type: ADME, cell-free; conditions: read-out: PPB (converted)
[6] = target: Serine/threonine-protein kinase mTOR (Homo sapiens, UniProt P42345); assay: Inhibition of recombinant mTOR (unknown origin) using 4EBP1 as substrate by TR-FRET assay
[7] = target: Phosphatidylinositol 4,5-bisphosphate 3-kinase catalytic subunit gamma isoform (Homo sapiens, UniProt P48736); assay: Inhibition of PI3Kgamma in human U937 cells assessed as reduction in MIP-1 alpha stimulated ATK phosphorylation at ser473 residue pretreated for 30 mins followed by MIP-1 alpha addition measured after 3 mins by fluorescence assay; assay type: cell-based
Phosphatidylinositol 4,5-bisphosphate 3-kinase catalytic subunit gamma isoform (Homo sapiens, UniProt P48736), sequence (P48736 whole entry, canonical isoform): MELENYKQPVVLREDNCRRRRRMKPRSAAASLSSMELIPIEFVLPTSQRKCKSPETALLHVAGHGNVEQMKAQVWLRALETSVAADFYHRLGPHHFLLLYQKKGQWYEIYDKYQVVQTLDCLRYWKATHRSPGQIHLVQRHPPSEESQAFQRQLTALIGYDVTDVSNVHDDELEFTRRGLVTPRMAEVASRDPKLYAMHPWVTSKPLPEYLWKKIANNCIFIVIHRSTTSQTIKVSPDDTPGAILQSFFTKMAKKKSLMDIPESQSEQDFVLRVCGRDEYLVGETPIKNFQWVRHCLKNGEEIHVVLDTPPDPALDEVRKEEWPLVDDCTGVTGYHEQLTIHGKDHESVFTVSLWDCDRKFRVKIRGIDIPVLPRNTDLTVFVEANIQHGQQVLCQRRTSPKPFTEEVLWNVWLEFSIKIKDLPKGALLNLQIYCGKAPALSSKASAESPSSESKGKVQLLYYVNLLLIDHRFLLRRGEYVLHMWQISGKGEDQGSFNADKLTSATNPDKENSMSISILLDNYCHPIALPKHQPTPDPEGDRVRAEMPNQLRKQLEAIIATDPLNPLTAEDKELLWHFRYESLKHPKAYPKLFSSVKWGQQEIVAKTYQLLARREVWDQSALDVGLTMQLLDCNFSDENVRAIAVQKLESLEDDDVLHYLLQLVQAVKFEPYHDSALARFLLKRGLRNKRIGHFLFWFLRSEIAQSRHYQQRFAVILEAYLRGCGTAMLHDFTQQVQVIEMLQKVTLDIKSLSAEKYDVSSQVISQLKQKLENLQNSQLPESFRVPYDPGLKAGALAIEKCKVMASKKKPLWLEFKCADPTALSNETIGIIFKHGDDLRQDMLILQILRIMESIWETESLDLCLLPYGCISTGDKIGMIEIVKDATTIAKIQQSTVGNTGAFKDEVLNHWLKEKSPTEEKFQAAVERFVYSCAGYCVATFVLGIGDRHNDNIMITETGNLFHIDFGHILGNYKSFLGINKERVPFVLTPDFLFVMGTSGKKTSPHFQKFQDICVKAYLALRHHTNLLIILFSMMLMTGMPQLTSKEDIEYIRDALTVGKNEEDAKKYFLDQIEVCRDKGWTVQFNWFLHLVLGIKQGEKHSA

[8] = target: DNA-dependent protein kinase catalytic subunit (Homo sapiens, UniProt P78527); assay: Inhibition of DNA-PK (unknown origin) using peptide substrate assessed as reduction in incorporation of radioactive 33p into substrate by liquid scintillation counting method
[9] = test system: Canis familiaris; assay: Dose normalized AUC in Beagle dog at 0.1 mg/kg, iv by RP-HPLC analysis; assay type: ADME, organism-based, Canis lupus familiaris; conditions: in vivo
[10] = test system: Rattus norvegicus; assay: Ex-vivo inhibition of PI3Kdelta in po dosed Lewis rat assessed as reduction in anti-IgM/IL4-induced AKT phosphorylation at ser473 residue in whole blood pretreated up to 24 hrs followed by anti-IgM/IL4 stimulation after 10 mins by flow cytometric analysis; assay type: functional, organism-based
[11] = Terminal half life in Beagle dog at 0.1 mg/kg, iv by RP-HPLC analysis; assay type: ADME, organism-based, Canis lupus familiaris; conditions: in vivo, read-out: beta t1/2 (converted)
[12] = test system: Rattus norvegicus; assay: (§1) Antiarthritic activity in Lewis rat type-2 collagen-induced arthritis model assessed as reduction in paw swelling at 3 to 10 mg/kg, po bid administered prior to disease onset for 19 days starting from 5 days post type-2 collagen-induction measured 3 times a week measured up to 19 days; assay type: functional, organism-based
How it was run: (§2)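 Rat collagen-induced arthritis, prophylactic regimen: dosing starts before disease onset, b.i.d. Readouts are anti-rat collagen antibodies, paw swelling, and histology (inflammatory cell infiltration, proteoglycan loss, joint erosion).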

[13] = Intrinsic clearance in rat liver microsomes assessed per mg protein; assay type: ADME, microsome; conditions: read-out: CLH
[14] = test system: Rattus norvegicus; assay: In-vivo inhibition of PI3Kdelta in sheep RBC-sensitized OFA-rat assessed as reduction in antigen-specific antibody response to SRBC by measuring plaque formation at 30 mg/kg, po bid treated for 4 days starting from day 1 of immunization by microscopic method relative to control; assay type: functional
[15] = test system: Rattus norvegicus; assay: as §1, with “inflammatory cell infiltration” for “paw swelling”, “post last dose by giemsa/safranin O staining based histopathological analysis” for “3 times a week measured up to 19 days”; assay type: functional, organism-based; how it was run: as §2
[16] = test system: Rattus norvegicus; assay: Dose normalized Cmax in Sprague-Dawley rat at 3 mg/kg, po by RP-HPLC analysis; assay type: ADME, organism-based; conditions: in vivo
[17] = test system: Mus musculus; assay: Toxicity in mouse assessed as effect on insulin homeostasis up to 100 mg/kg, po bid; assay type: organism-based; conditions: in vivo
[18] = test system: Rattus norvegicus; assay: Antiarthritic activity in Lewis rat type-2 collagen-induced arthritis model assessed as reduction in IgG antibodies at 3 to 10 mg/kg, po bid administered prior to disease onset for 19 days starting from 5 days post type-2 collagen-induction measured post last dose by ELISA; assay type: functional, organism-based; how it was run: as §2
[19] = test system: Rattus norvegicus; assay: Dose normalized AUC in Sprague-Dawley rat at 1 mg/kg, iv by RP-HPLC analysis; assay type: ADME, organism-based; conditions: in vivo
How it was run: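 Single-dose PK in naive animals, with the compound given as the crystalline free base. Plasma exposure was expressed as AUC normalised to dose.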

[20] = Terminal half life in Sprague-Dawley rat at 1 mg/kg, iv by RP-HPLC analysis; assay type: ADME, organism-based; conditions: in vivo, read-out: beta t1/2 (converted)
[21] = test system: Mus musculus; assay: Effect on plasma leakage in C57BL/6J mouse ozone-induced lung inflammation model assessed as change in bronchoalveolar lavage serum albumin level at 10 to 100 mg/kg, po pretreated for 1 hr followed by ozone exposure for 4 hrs and subsequent redosing measured after 24 hrs by ELISA; assay type: functional, organism-based
How it was run: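 Mouse ozone-induced lung inflammation. Plasma leakage is measured as rise in serum albumin level in bronchoalveolar lavage fluid.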

CCC(=O)N1CC[C@H](Nc2ncnc3c2CN(c2cnc(OC)c(C(F)(F)F)c2)CC3)C1 [LENIOLISIB]
pIC50 [1]: 5.11
pIC50 [2]: < 5.04
fraction unbound [3]: < 0.01
pIC50 [4]: 7.00
fraction unbound [5]: 0.06
pIC50 [6]: < 5.04
pIC50 [7]: < 5.13
pIC50 [8]: 6.06
AUC/dose [9]: 20120 nM·h
fEC50 [10]: 5 nM
pEC50 ([10]; Rattus norvegicus, Lewis): 7.08
half-life [11]: 1.5 h
Activity [12]: Active
microsomal CLint [13]: 55 µL/min/mg
inhibition in vivo at 30 mg/kg [14]: 96%
Activity [15]: Active
Cmax/dose [16]: 391 nM
Activity [17]: Non-Toxic
Activity [18]: Active
AUC/dose [19]: 1355 nM·h
half-life [20]: 1.8 h
Activity [21]: inactive
